# This is a sample that favours compounds with a hit; in the whole collection about 2.2% have one here.
# APP 5'UTR act: activates APP 5'UTR luciferase reporter; SH-SY5Y APP 5'UTR luciferase reporter, luminescence; zero percent = DMSO vehicle wells; activation, % at 2 µM; 190,000 tested, 1% active; AID 1276;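 active means activation above a set limit, based on mean plus 3 SD of controls, cut at about 140% in these data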
# FLuc stim CS: affects firefly luciferase, flagging false hits in luciferase stimulation screens | P08659 | ATPlite luciferase biochemical, luminescence, 10 min; 0 = ATP-free wells, 1 = DMSO control | activation factor at 10 µM | 200,000 tested, under 10 active | AID 1027;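 active means luciferase activation factor, scaled between plate controls, of at least 2 with compound at 10 µM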
# Target sequence (P08659 whole entry, looked up): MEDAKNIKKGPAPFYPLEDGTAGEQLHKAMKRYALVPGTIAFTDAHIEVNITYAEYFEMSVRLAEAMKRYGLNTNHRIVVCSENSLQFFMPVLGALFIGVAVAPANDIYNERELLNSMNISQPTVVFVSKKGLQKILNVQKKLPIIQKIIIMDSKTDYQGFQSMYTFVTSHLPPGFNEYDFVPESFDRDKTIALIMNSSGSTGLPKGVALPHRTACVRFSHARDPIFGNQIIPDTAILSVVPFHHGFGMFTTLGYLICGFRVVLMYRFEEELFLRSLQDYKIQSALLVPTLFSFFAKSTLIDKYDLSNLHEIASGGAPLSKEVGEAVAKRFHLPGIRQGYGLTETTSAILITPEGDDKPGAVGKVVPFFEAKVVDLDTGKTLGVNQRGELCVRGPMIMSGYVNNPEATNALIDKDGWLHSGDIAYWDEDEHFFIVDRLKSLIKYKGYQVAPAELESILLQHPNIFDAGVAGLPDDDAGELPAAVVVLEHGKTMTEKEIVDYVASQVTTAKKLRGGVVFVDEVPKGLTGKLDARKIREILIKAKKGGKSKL
#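 Assay system – cell-free luciferase reagent · Medium – PBS-based ATP solution · Dosing – test compounds dosed from 2 mM stocks in 100% DMSO · Timing – 10 min, room temperature · Technique – light output (luminescence) · Measure – luminescence gain marking luciferase activators · Controls – No-ATP low control, compound-free enzyme-plus-ATP high control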
# PPC-1+TRAIL kill: kills PPC-1 cancer cells in the presence of TRAIL. cell killing (% activity), % at 4 µM or 5 µM. 220,000 tested, 0.41% active. PPC-1 cells + TRAIL, ATPLite viability luminescence;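 active means cell killing above 50% in the first pass at 4 µM, then a duplicate retest at 5 µM averaging 50% or more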
# NF-kB expr up: raises NF-kB expression in human neuronal cells; NF-kB reporter expression; stronger effect = higher value; fold change at 12.5 µM; 190,000 tested, 1.6% active; AID 1239; in the data active means fold change above about 3.3
# FLuc inhib CS: inhibits firefly luciferase, flagging false hits in luciferase inhibition screens. P08659. ATPLite firefly luciferase biochemical luminescence, 10 min. inhibition, % at 10 µM. 200,000 tested, 1.5% active;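 active means inhibition above about 50% when tested at 10 µM, limit read from the data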
# TRAIL sens C8: sensitizes caspase-8 expressing cells to TRAIL. 360,000 tested, 1% active. inhibition (viability loss, TRAIL sensitization), % at 10 µM. NB7+C8 cells + TRAIL, ATPlite viability luminescence. AID 624354;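 active means compounds causing at least 50% loss of cell viability in the single-dose screen, relative to plate controls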
# A number is an active result; – = inactive; · = no result shown.
SMILES,APP 5'UTR act,FLuc stim CS,PPC-1+TRAIL kill,NF-kB expr up,FLuc inhib CS,TRAIL sens C8
O=C(c1[nH]c(C(F)(F)F)nc1-c1ccccc1)N1CCC(Cc2ccccc2)CC1,·,·,·,·,·,–
Cc1nnc(SCC(=O)Nc2cccc(Br)c2)s1,·,·,·,·,·,–
CCC(=O)Nc1ccc(C(=O)N/N=C/c2cc(Br)c(OC)cc2OC)cc1,–,–,–,–,–,–
O=c1c2oc3ccccc3c2ncn1Cc1ccccc1F,–,–,–,3.54,–,–
CC1Oc2cc3oc4c(O)c(O)ccc4c(=O)c3c(O)c2C1(C)C (stereo unspecified),·,·,·,·,·,53
CC(=O)Nc1cccc(-c2csc(Nc3ccccn3)n2)c1,184.4,–,–,5.38,–,–
COc1cc(/C=N/NC(=O)c2cc(-c3cccn3C)n[nH]2)cc(OC)c1OC,–,–,–,–,–,–
CCOC(=O)COc1ccc(-c2nnc(-c3ccccc3)o2)cc1,–,–,–,–,–,49
COc1ccc(S(=O)(=O)N2CCC(C(=O)NCC(=O)Nc3c(C)cccc3C)CC2)cc1OC,·,·,·,·,·,–
CCn1cc(-c2cc(C(=O)O)c3ccccc3n2)c(C)n1,–,–,–,–,–,–
COc1ccc(CN2C(=NC(=O)CCc3ccccc3)SC3CS(=O)(=O)CC32)cc1 (stereo unspecified),·,·,·,·,·,–
COc1ccccc1/C=N/N1C(=O)C2C3C=CC(CC3)C2C1=O (stereo unspecified),–,–,–,–,–,–
COc1ccc(CN2C(=O)c3ccccc3C2c2nnnn2Cc2ccccc2)cc1OC (stereo unspecified),·,·,·,·,·,–
CCN(CC(=O)N1CCc2ccccc2C1)S(=O)(=O)c1ccc2ccccc2c1,–,–,–,–,–,55
COc1cccc(/C=N/Nc2ncnc(Cl)c2N)c1O,–,–,60,–,68,59
COc1ccc(N2CCN(C(=O)COC(=O)CNC(=O)c3cccc(OC(F)F)c3)CC2)cc1,·,·,·,·,·,–
CCOC(=O)Cn1c(-c2cccnc2)nc(-c2ccccc2)c1-c1ccccc1,·,·,·,·,·,–
CCOc1ccc(-c2nnc(NC3=NCCCCC3)o2)cc1,–,–,–,4.1,–,–
O=C(Nc1cccc(S(=O)(=O)N2CCCC2)c1)c1ccco1,·,·,·,·,·,–
CCOC(=O)C1(C)CCN1C(=O)c1c(F)cccc1F (stereo unspecified),·,·,·,·,·,–
O=C(/C=C/c1cnc2ccccc2n1)NC12CC3CC(CC(C3)C1)C2,190.4,–,–,–,–,–
O=C(COc1ccccc1-c1ccccc1)N/N=C/c1cccc2ccccc12,–,–,–,4.1,–,–
O=C(NCc1ccc(Cl)cc1)c1cc2ccccn2n1,–,–,–,–,–,–
O=C1C=C(O)c2[nH]c(=O)ccc2C1=O,·,·,·,·,·,–
Cc1cccc(-c2cc3c(N=O)c4ccccc4c-3n[nH]2)c1,142,–,–,3.8,63,–
SMILES,APP 5'UTR act,FLuc stim CS,PPC-1+TRAIL kill,NF-kB expr up,FLuc inhib CS,TRAIL sens C8
COc1cc2c(cc1OC)[C@@H](NC(=O)CCc1ccccc1)[C@H](OCc1ccccc1)C2,·,·,·,·,·,–
Nc1ccc2nc(NC(=O)C3CCCCC3)sc2c1,–,–,–,4.8,–,–
O=C(Nc1ccc(N2CCCCC2)cc1)c1ccc2c(c1)OCCO2,135.3,–,–,3.82,64.8,–
Cc1ccc2sc(-c3ccc(NC(=O)c4cc(-n5cnnc5)ccc4Cl)cc3)nc2c1,156,–,–,–,–,–
COc1ccc(CC(=O)Nc2cc(S(=O)(=O)N3CCCC3)ccc2Cl)c(OC)c1,·,·,·,·,·,–
COc1ccc2nc(SCc3cccc(C)c3)nc(C)c2c1,–,–,–,3.54,–,–
CCOc1ncccc1C(=O)OCC(=O)c1cc(C)n(Cc2ccco2)c1C,164,–,–,4.6,67,–
Cc1nc(NC(=O)C23CC4CC(CC(C4)C2)C3)sc1Cc1ccc2c(c1)OCO2,–,–,–,–,–,–
O=C(NCCCn1ccnc1)c1cc(-c2cccs2)on1,–,–,–,11,–,–
Cc1cc(=O)oc2cc(OCC(=O)Nc3nccs3)ccc12,·,·,·,·,·,–
Cc1cc(C(=O)CSc2ncccn2)c(C)n1Cc1ccco1,141,–,–,4.3,64,–
Cc1ccc(CN2CCN(/N=C/c3ccc(O)c(O)c3)CC2)cc1,·,·,·,·,·,–
O=C1c2ccccc2S(=O)(=O)N1CC1CC(c2ccccc2Cl)=NO1 (stereo unspecified),–,–,–,4.9,–,–
CCC(=O)Nc1ccc(C(=O)Cn2ncc(Cl)c(Cl)c2=O)cc1,·,·,–,·,·,94
O=c1[nH]nc(-c2ccccc2)c2ccccc12,·,·,–,·,·,–
Cn1c(O)c(N=NC(=O)c2ccco2)c2ccccc21,176.4,–,–,–,64.3,–
NS(=O)(=O)c1ccc(NS(=O)(=O)c2ccc(NC(=O)C3CC3)cc2)cc1,·,·,·,·,·,–
Cn1c(N)c(C(=O)COC(=O)c2cc(S(=O)(=O)N3CCOCC3)ccc2F)c(=O)n(C)c1=O,·,·,·,·,·,63.8
CCc1nc(N2CCN(C(=O)CCl)CC2)c2c3c(sc2n1)CC(C)CC3 (stereo unspecified),·,·,·,·,·,87
Oc1ccc(CN2CCCCC2)c2cccnc12,–,–,–,11,–,–
c1ccc(CCc2nc(-c3ccccn3)no2)cc1,–,–,–,–,–,–
Cc1ccc(-c2cc3ccccc3nc2N2CCCC2)cc1,–,–,–,–,–,–
O=C1CCNc2cc3ccccc3cc21,–,–,52,–,–,–
C/C(NCCc1ccc(O)cc1)=C1/CCOC1=O,·,·,·,·,·,–
COc1ccc(C(=O)O)c(OC)n1,·,·,–,·,·,–
SMILES,APP 5'UTR act,FLuc stim CS,PPC-1+TRAIL kill,NF-kB expr up,FLuc inhib CS,TRAIL sens C8
N/C(=N\OC(=O)c1cccc(F)c1)c1ccccn1,·,·,·,·,·,55.9
CCCN(C(=O)CSCC(=O)Nc1cccc(C)c1)c1c(N)n(Cc2ccccc2)c(=O)[nH]c1=O,·,·,·,·,·,–
CC(=O)Nc1ccc(NC(=O)CSc2nnc(-c3ccc4c(c3)OCO4)o2)cc1,·,·,·,·,·,–
O=C(CCN1C(=O)c2ccccc2C1=O)Nc1ccc(-c2nc3ccccc3s2)cc1,136,–,–,–,–,69
C(=C\c1ccccc1)/C=N/Nc1nc2ccccc2s1,179.0,–,–,–,–,–
CSc1ccc(/C=N/NC(=O)c2ccc(C)c(C)c2)cc1,–,–,–,–,–,–
COc1ccc(-c2csc3[nH]c(=S)n(-c4ccccc4)c(=O)c23)cc1OC,–,–,–,–,–,–
COc1cc(OC)cc(OC(=O)c2ccc3c(=O)n4c(nc3c2)CCC4)c1,·,·,·,·,·,–
CCN(CC)c1ccc(S(=O)(=O)N2CCOCC2)cc1NC(=O)CSc1nncs1,·,·,·,·,·,–
O=[N+]([O-])c1c(Nc2cccc(O)c2)cc(Cl)c2nonc12,·,·,·,·,·,59
CCOC(=O)c1c(C)nc(C)c(C(=O)OCC)c1-c1ccccc1,–,–,·,–,–,–
Oc1ccc(Cl)cc1-c1cc(-c2ccco2)[nH]n1,–,–,–,–,–,–
O=c1c2oc3ccccc3c2ncn1Cc1ccccc1Cl,–,–,–,–,–,–
Cc1cc(-c2csc3nc[nH]c(=S)c23)cc(C)c1C,–,–,–,–,–,60
Cc1ccc(NC(=O)c2cc(C)on2)cc1,–,–,–,3.3,–,–
CC(C)NC(=S)N/N=C/c1sc(N2CCCCC2)nc1-c1cccs1,–,–,–,–,53,–
COc1ccc(C(=O)c2ccc(Cl)c([N+](=O)[O-])c2)cc1,–,–,–,3.6,–,–
Cc1onc(-c2c(F)cccc2Cl)c1C(=O)Nc1nc2ccccc2[nH]1,–,–,–,–,–,49.5

# Compound activity deposited in PubChem by several laboratories.
